Source: PubChem
ATG4B inh: ATG4B (human) cysteine protease inhibition; inhibition, % at 8.33 µM; AID 504462; Q9Y4P1; ATG4B cleavage of LC3-PLA2, NBD-HPC fluorescence, 1 h; 0.51% of 340,000 active; in the data active = inhibition above about 40%
Myeloid diff MLP: compounds promoting myeloid differentiation; ER-HoxA9 myeloid progenitors, lysozyme-GFP differentiation, flow cytometry; calls only at 10 µM; 1% of 360,000 active;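 active = normalized GFP-positive differentiation at or above the plate's own cutoff, the solvent-only control mean plus 3 SD; inconclusive = no clear call, values can overlap the other calls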;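 note: cells exposed to compound for four days before flow analysis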
CendR NRP1 mod: alters CendR peptide binding to human NRP-1. O14786. FAM-RPARPAR peptide binding to NRP-1, fluorescence polarization. inhibition, % at 25 µM. 0.85% of 360,000 active;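 active = inhibition or corrected inhibition above about 18%, plus a signal ratio from 0.5 to 1.5, limit read from the data, passing the limit was not always enough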
Target sequence (O14786 whole entry, looked up): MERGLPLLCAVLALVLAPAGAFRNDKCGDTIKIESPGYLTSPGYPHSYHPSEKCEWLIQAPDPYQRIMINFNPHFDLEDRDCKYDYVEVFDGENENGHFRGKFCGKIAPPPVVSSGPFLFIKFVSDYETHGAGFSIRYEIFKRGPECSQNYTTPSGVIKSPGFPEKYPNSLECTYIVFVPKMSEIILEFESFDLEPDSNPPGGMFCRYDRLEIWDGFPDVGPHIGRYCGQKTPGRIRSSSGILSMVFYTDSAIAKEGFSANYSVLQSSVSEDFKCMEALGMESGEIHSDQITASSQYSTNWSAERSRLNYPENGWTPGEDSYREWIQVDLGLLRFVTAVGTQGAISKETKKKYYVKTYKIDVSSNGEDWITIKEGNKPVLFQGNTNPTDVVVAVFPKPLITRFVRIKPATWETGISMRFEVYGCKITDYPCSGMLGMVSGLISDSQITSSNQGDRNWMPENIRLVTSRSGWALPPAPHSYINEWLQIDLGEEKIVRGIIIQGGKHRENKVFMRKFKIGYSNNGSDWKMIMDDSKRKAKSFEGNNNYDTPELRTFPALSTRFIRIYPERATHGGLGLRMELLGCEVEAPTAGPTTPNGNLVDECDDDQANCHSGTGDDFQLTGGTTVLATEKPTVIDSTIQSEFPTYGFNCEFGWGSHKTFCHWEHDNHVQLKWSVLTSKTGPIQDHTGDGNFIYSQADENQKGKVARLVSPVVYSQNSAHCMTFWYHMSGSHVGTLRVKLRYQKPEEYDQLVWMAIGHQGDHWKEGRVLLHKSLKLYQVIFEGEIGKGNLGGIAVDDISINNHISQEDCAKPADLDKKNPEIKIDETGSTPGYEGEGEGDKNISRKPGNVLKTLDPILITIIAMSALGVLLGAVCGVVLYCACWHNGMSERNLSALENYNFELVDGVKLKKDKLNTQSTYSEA
Arr AP2 block: human beta-arrestin and AP2 interaction inhibition | FITC-arrestin peptide / GST-AP2 beads, flow cytometry; AP2 beta2 appendage carries R879A mutation | inhibition, % at 10 µM | 0.31% of 340,000 active | AID 504490;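 active = inhibition above a set limit, near 3 SD of compounds lacking own fluorescence, cut at about 54% in these data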;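 note: plate controls were DMSO wells for no effect and 5 µM unlabelled arrestin peptide for full effect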
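Material – AP2 appendage R879A on GSH beads · Buffer or medium – PBS with 0.05% Tween 20 and 0.1% BSA · Probe or stimulus – fluorescein-tagged arrestin peptide at 50 nM final · Incubation – compound with beads 12 min RT, then probe 1 h RT · Detection – high-throughput flow cytometry of beads, ex 488, em 535 nm · Evaluation – percent response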
Granule exo inh: lytic granule exocytosis inhibition; 0.66% of 360,000 active; TALL-104 LAMP-1 surface exposure, flow cytometry; cells stimulated with thapsigargin and PMA; inhibition, % at 10 µM;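 active = inhibition above about 55%, limit read from the data; inconclusive = no clear call, values can overlap the other calls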
ABCB6 inh 2: human ABCB6 transporter inhibition | Q9NP58 | K562-ABCB6 porphyrin accumulation, flow cytometry, 1 h; stronger effect = lower value | fluorescence ratio to DMSO, % at 10 µM | 0.19% of 360,000 active;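 active = fluorescence ratio to DMSO below 75%, the collection mean minus 3 SD; inconclusive = too few cells collected in the well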;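 note: signal is porphyrin accumulated inside mitochondria; 100% equals median channel fluorescence of DMSO control wells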
Numbers without * were called inactive; i = inactive; ? = inconclusive; . = no result given; + = active, no number; ! = not confirmed by another sample. Rows were chosen to be rich in hits. Some 3.3% of all compounds tested hit in one or more screens of this group.

SMILES	ATG4B inh	Myeloid diff MLP	CendR NRP1 mod	Arr AP2 block	Granule exo inh	ABCB6 inh 2
Cc1ccc(C(=O)Nc2nc(=O)[nH]s2)cc1	-9	i	17*!	-4	1	105
Cc1nn(CCO)c(N)c1C1(O)C(=O)Nc2c(Cl)cc(Cl)cc21 (stereo unspecified)	-7	i	24*	14	7	109
CC1=Nc2ccccc2/C1=C\c1nc(-c2ccccc2)oc1O	-11	i	-104	22	10	117
CCN(CC)c1ccc2cc(C(=O)c3cccs3)c(=O)oc2c1	.	+	135	.	-4	321
N#CC1=C(N)SC(N)=C(C#N)C1CCc1ccccc1	8	+	126	6	8	106
CCNC(=O)C1CCCc2c1[nH]c1ccc(Cl)cc21 (stereo unspecified)	3	i	1	17	5	99
COc1ccc(-c2c(C(=O)c3ccc(Br)cc3)[nH]c(N)c2C(=O)c2ccccc2)cc1OC	.	+	-2	.	-2	94
O=[N+]([O-])c1cc([N+](=O)[O-])c(Oc2ccc(Cl)c3cccnc23)cc1NN1CCCCC1	-4	+	3	4	-1	100
CCOC(=O)Nc1ccc(S(=O)(=O)N2CCC(C)CC2)cc1	2	i	21	7	0	105
C[C@]12c3[nH]c4cc(-c5ccco5)ccc4c3CCN1C(=O)[C@@H](CC(=O)NCc1ccco1)C[C@@H]2C(=O)N1CCCCC1	.	i	-9	2	1	97
CCC1=C2CC[C@H]3C(=O)N(CC(=O)OC)C(=O)[C@H]3[C@H]2[C@@]2(C)C(=NCC(=O)OC)OC(=O)N2C1=O	-5	i	14	0	14	102
CCOC(=O)C(=O)Nc1cc(C)nn1-c1nc2ccccc2[nH]1	-1	i	-1	21	0	95
S=c1nc(Cc2ccc(Cl)cc2)[nH]c2ccccc12	2	i	2	18	0	100
Fc1ccc(-c2csc3ncnc(N4CCN(c5ccccc5)CC4)c23)cc1	-2	i	-28	6	-4	95
CN(C)S(=O)(=O)c1cccc(NC(=O)COC(=O)/C=C/c2ccc([N+](=O)[O-])cc2)c1	-21	i	7	-27	4	96
CC(C)OC(=O)c1ccc(NC(=O)c2ccccc2)cc1	-4	i	35*	14	-2	91
CCN(CC(=O)Nc1c(F)cccc1F)C(=O)CCSc1ccc(C)cc1	7	i	-2	-2	-8	94
CCCCCCCCN1C(=O)[C@H](CC(=O)NCC2CCCCC2)C[C@@]2(C(=O)OCC)CCCC=C12	.	i	7	.	6	97
Nc1ccn(CC(=O)NCc2ccc3c(c2)OCO3)c(=O)n1	4	i	21*	4	-1	100
COc1cccc(CN(C)C(=O)C(CCSC)NS(=O)(=O)c2ccc3c(c2)OCCO3)c1OC (stereo unspecified)	-3	i	-23	-5	31	98
CC(=O)Nc1c2c3c(cccc3n(C)c1=O)C(=O)c1ccccc1-2	-2	i	53*	3	18	98
O=C1CC2(CCCC2)Oc2ccccc21	-5	i	20	4	14	96
ClCC1NCC(c2ccccc2Cl)c2c1[nH]c1ccccc21 (stereo unspecified)	-1	+	-46	8	0	183
COc1ccc(C(=O)/C=C/c2cn(CC(O)CN3CCN(C)CC3)c3ccccc23)cc1OC (stereo unspecified)	-13	i	-109	-13	11	107
N#Cc1c(Nc2ccccc2C(F)(F)F)s[nH]c1=O	4	i	0	-39	48	107
SMILES	ATG4B inh	Myeloid diff MLP	CendR NRP1 mod	Arr AP2 block	Granule exo inh	ABCB6 inh 2
Cc1cc(C)n2nc(-c3sccc3-n3cccc3)cc2n1	-3	i	-13	4	5	100
Nc1nc(N)c2c(ccc3c2ccn3Cc2cccc([N+](=O)[O-])c2)n1	.	+	8	.	13	94
CCOc1cc(NC(=S)NCC2CCCO2)c(OCC)cc1NC(=O)c1ccc(OC)cc1 (stereo unspecified)	-9	i	-8	-1	-1	98
CCOc1ccccc1CN1CCNC(=O)C1CC(=O)NCCC1=CCCCC1 (stereo unspecified)	-6	i	45*	12	-11	102
O=C(CN(C(=O)Cn1nnc(-c2ccccc2F)n1)c1cccc2c1CCCC2)NCc1ccccc1	32	+	-12	25	28	90
O=C(CNC(=O)c1ccc(Br)o1)OCC(=O)c1cccc([N+](=O)[O-])c1	-8	i	0	12	-1	95
O=C(Nc1ccc(Cl)cc1)c1cc(S(=O)(=O)Nc2ccccn2)ccc1Cl	4	?	24*	21	-19	97
O=C(CN1CCOCC1)NCC12CC3CC(CC(C3)C1)C2	-1	+	4	33	-2	100
OC1CCC2CN3CCc4c([nH]c5ccccc45)C3CC2C1 (stereo unspecified)	.	i	-6	.	10	116
COC(=O)c1ccc(CN2CCc3ccccc32)cc1	-1	i	1	30	-2	95
O=C(NCCc1ccccn1)c1c(-c2ccccc2)sc2ccccc12	-7	i	-7	0	5	95
O=C(CCn1c(=O)oc2ccccc21)NCCCN1CCCC1=O	-3	i	-11	0	-8	96
O=C(C1CC1)N1N=C(c2ccc(Cl)cc2)CC1(O)C(F)(F)F (stereo unspecified)	-5	i	27*	8	-11	99
CC(C)NC(=O)CSc1nncn1-c1ccccc1	-13	i	2	6	-2	91
O=S(=O)(NCc1csc(-c2cccs2)n1)c1cccs1	-1	i	35*	9	4	95
CC1(C)Cc2c(cnn2-c2cccc(F)c2)C(NC(=O)C2CCOCC2)C1 (stereo unspecified)	-1	i	-3	-14	-17	100
CCC(C)NC(=O)c1c(N)n(/N=C/c2ccccn2)c2nc3ccccc3nc12 (stereo unspecified)	-19	i	-8	6	56*	90
O=C(Cn1sc2ccccc2c1=O)Nc1ccccc1	.	+	11	.	50	107
CC1(c2ccc3ccccc3c2)CCC(=O)O1 (stereo unspecified)	-1	i	13	10	-10	93
CC(C)Oc1ccc(C(CCNCc2ccc(O)cc2)c2ccccc2)cc1 (stereo unspecified)	-13	i	25*	2	-1	96
C=C1CCN([C@@H](CC(C)C)C(=O)O)S(=O)(=O)c2ccccc21	0	i	25*	-6	8	96
Fc1ccccc1NC(=S)Nc1cccc2cnccc12	-4	i	44*	11	23	97
